PREPL inh = human PREPL enzyme inhibition; Q4J6C6; recombinant PREPL, fluorescence polarization activity-based probe; inhibition, % at 5.96 µM; hit rate 0.68% among 320,000; AID 2751; in the data active = inhibition above about 43%;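 note: 0% = enzyme with DMSO and 100% = wells lacking enzyme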
PAFAH2 FP inh = PAFAH2 (human) inhibition; Q99487; recombinant PAFAH2, FP-rhodamine activity probe, fluorescence polarization; inhibition, % at 3.39 µM; hit rate 0.99% among 340,000;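 active = inhibition above the mean over all tested compounds plus 3 SD, cut at about 30% in these data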;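 note: inhibitors block probe labeling of enzyme so polarization drops; 0% = enzyme with DMSO and 100% = wells lacking PAFAH2 protein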
pPAFAH inh = pPAFAH (human) enzyme inhibition; inhibition, % at 3.39 µM; recombinant pPAFAH, FP-rhodamine probe fluorescence polarization; Q13093; hit rate 1.5% among 330,000;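 active = inhibition above the mean inhibition across the screen plus 3 SD, cut at about 25% in these data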;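 note: inhibitors block binding of the rhodamine activity-based probe so polarization drops; 0% = enzyme with DMSO and 100% = wells lacking pPAFAH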
Target sequence (Q13093 whole entry, looked up): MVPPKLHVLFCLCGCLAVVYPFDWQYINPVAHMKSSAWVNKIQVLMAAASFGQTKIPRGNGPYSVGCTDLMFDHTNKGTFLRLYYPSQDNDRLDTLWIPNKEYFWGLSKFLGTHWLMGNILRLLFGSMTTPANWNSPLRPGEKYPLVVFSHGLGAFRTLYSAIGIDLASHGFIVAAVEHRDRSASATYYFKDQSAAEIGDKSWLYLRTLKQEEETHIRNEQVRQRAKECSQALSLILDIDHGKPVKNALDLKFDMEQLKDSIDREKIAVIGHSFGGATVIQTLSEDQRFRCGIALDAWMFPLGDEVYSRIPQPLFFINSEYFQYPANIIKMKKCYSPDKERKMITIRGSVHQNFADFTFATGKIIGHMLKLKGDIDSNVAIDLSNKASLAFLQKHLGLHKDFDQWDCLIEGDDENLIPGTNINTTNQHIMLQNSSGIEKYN
PAFAH1B3 inh = PAFAH1B3 (human) inhibition; recombinant PAFAH1B3, FP-rhodamine probe, fluorescence polarization; inhibition, % at 3.39 µM; Q15102; hit rate 0.28% among 340,000; AID 492972;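 active = inhibition above the screen-wide average of all tested compounds plus 3 SD, cut at about 25% in these data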;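 note: 0% = enzyme with DMSO only and 100% = wells lacking PAFAH1B3 protein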
Target sequence (Q15102 whole entry, looked up): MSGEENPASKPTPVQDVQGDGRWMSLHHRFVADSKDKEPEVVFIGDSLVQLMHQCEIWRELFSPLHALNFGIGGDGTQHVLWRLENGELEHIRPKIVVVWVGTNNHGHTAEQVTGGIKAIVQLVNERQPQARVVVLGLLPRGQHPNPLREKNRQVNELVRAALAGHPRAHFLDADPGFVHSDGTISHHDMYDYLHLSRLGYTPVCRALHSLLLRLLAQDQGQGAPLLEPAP
Apaf-1 inh = human Apaf-1 inhibition; O14727; reconstituted apoptosome caspase-3 activity, DEVD-Rh110 fluorescence; inhibition, % at 20 µM; hit rate 0.71% among 330,000; AID 489030; active = inhibition of at least 40% at 20 µM;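 note: plate controls were DMSO wells for no effect and DEVD-CHO caspase inhibitor wells for full effect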
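Material: reconstituted apoptosome with Apaf-1, cytochrome c, caspase-9, procaspase-3, dATP; medium: pH 7.5 Hepes buffer with CHAPS, BSA, DTT; also added: cytochrome c and DEVD-Rh110 substrate; timing: 30 min plus 50 min, RT; signal: Rh110 fluorescence intensity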
PAFAH1B2 FP inh = inhibitors of human PAFAH1B2; AID 492953; P68402; recombinant PAFAH1B2, FP-rhodamine activity probe, fluorescence polarization; hit rate 1.2% among 340,000; inhibition, % at 3.39 µM;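 active = inhibition above the mean of all tested compounds plus 3 SD, cut at about 24% in these data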;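 note: 0% = enzyme with DMSO and 100% = wells lacking PAFAH1B2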
* = called active by the depositor; nt = not tested or not shown. Hits are enriched below; roughly 3.5% of the tested compounds scored in any of these assays.

SMILES | PREPL inh | PAFAH2 FP inh | pPAFAH inh | PAFAH1B3 inh | Apaf-1 inh | PAFAH1B2 FP inh
CCOc1ccc(NS(=O)(=O)c2ccc(NC(=S)NC(=O)C(C)C)cc2)cc1 | -18.1 | -5.6 | 32.9* | -1.0 | 6.8 | -2.4
CCOc1ccc(S(=O)(=O)Nc2cccc(C(=O)NCC(C)(C)N3CCOCC3)c2)cc1 | 2.1 | -2.8 | -3.2 | 7.9 | 1.6 | -0.4
Cc1c(N/N=C(\C#N)C(=O)c2ccc(Cl)cc2)c(=O)n(-c2ccccc2)n1C | 2.9 | -1.3 | 3.6 | 7.4 | nt | 3.9
CCN(CC)S(=O)(=O)c1cccc(-c2csc(C)n2)c1 | -2.2 | -3.6 | 10.6 | 14.4 | -8.5 | 2.4
Cc1cc(=O)n2[nH]c(SCc3ccc(Cl)cc3)nc2n1 | -9.9 | 18.4 | 26.2* | -7.5 | 6.9 | 50.0*
c1ccc(-n2ncc3c(N4CCN(CCOc5cccc6ccccc56)CC4)ncnc32)cc1 | -7.3 | -1.9 | 1.8 | 11.4 | 25.5 | -5.0
O=C(CCC1CCCCC1)NCCN1C2=NC[C@H](Cc3ccc(O)cc3)N2C[C@H]1Cc1ccc(O)cc1 | -2.9 | -9.7 | 4.8 | 10.5 | 20.0 | 3.2
O=c1[nH]c(SCc2ccc(Cl)cc2)nc2ccccc12 | -0.6 | -2.0 | 8.2 | 12.2 | 5.8 | 26.3*
Cc1ccc(S(=O)(=O)N2CCCCC2)cc1C(=O)NCCc1ccccc1 | -0.3 | -3.8 | 0.9 | 4.6 | -7.5 | 17.9
Cc1cccc(Nc2nc(-c3c(C)nc4ccccn34)cs2)c1 | 22.7 | 0.7 | 30.4* | 14.1 | 24.7 | 1.7
Nc1ccc(N)c(C(=O)O)c1 | 13.7 | 66.3* | 34.2* | 69.3* | 66.9* | 46.9*
Cc1ccc(-c2nc3c(c(=O)[nH]c(=O)n3CC(C)C)n2CC(C)C)cc1[N+](=O)[O-] | 21.8 | 5.5 | 6.0 | 2.3 | 0.0 | -1.4
O=C(Nc1ccc(-c2cnco2)cc1)c1ccccc1 | 6.7 | 1.8 | 1.7 | 3.8 | 7.2 | 3.7
CN(c1ccccc1)S(=O)(=O)c1cccc(NC(=O)CN2C(=O)NC3(CCCCC3)C2=O)c1 | 67.8* | -3.3 | -0.1 | 3.8 | 9.5 | 2.9
COc1ccc(C(=O)NC2CC2)cc1OC1CCN(C(C)CSC)CC1 (centres undefined) | 0.5 | 5.5 | 5.6 | 5.8 | 4.7 | 1.8
COc1ccc(NC(=O)CC2C(=O)N(C)C(=S)N2CCc2ccccc2F)cc1 (centres undefined) | -1.9 | -2.5 | -4.5 | 6.0 | 18.4 | 2.3
CCOc1ccc(S(=O)(=O)Nc2ccc(C(=O)N3CC(C)OC(C)C3)cc2)cc1 (centres undefined) | -2.1 | 8.8 | 5.0 | -7.7 | 3.5 | 1.6
O=C1CC(c2cccc(Br)c2)c2cc3c(cc2N1)CCC3 (centres undefined) | 4.3 | 1.0 | 28.0* | 4.4 | 17.2 | 4.6
CCOc1ccc(NC(N)=O)cc1 | 19.7 | 6.4 | 0.3 | 3.4 | -2.2 | -1.4
Cc1ccc(NS(=O)(=O)c2ccccc2)c2c1CC(C)(C)O2 | 2.7 | 0.7 | 29.3* | -3.1 | -2.5 | 2.1
Cc1cc(C)c(NS(=O)(=O)c2c(C(=O)N3CCOCC3)c(C)n(C)c2C)c(C)c1 | 3.4 | 2.0 | 29.2* | 7.5 | -8.5 | -0.1
O=C(N[C@H]1C/C=C\C[C@H](CC(=O)N(CCO)Cc2ccccc2)C(=O)N[C@H](Cc2c[nH]c3ccccc23)COC1=O)OCC1c2ccccc2-c2ccccc21 | 25.9 | 9.6 | 32.8* | 13.0 | 23.7 | -1.1
COc1cccc(C(=O)Nc2cccc(C(=O)NC3=NN(c4c(Cl)cc(Cl)cc4Cl)C(=O)C3)c2)c1 | 8.5 | -11.8 | 29.9* | 21.9 | 31.3 | 5.4
FC(F)(F)c1cccc(Cc2noc(CN(Cc3ccccn3)CC3CCCO3)n2)c1 (centres undefined) | 14.1 | -6.8 | 32.5* | 2.3 | -2.5 | 3.5
COC(=O)c1cc(-c2cccs2)nn1-c1ccccc1 | 5.3 | -0.7 | 5.0 | -1.5 | -4.4 | 4.9
SMILES | PREPL inh | PAFAH2 FP inh | pPAFAH inh | PAFAH1B3 inh | Apaf-1 inh | PAFAH1B2 FP inh
N#C/C(=N\Nc1ccc(Cl)cc1)C(=O)c1ccccc1 | -1.8 | 24.9 | 26.8* | -3.0 | -4.5 | 4.1
CC(Oc1ccccc1)C(=O)N=C1SC2CS(=O)(=O)CC2N1Cc1ccc(F)cc1 (centres undefined) | -1.1 | 2.2 | 26.1* | 2.5 | 11.4 | 5.6
CC(=O)N1C(C)(C)CC(=NOC(=O)c2ccc(C)cc2)CC1(C)C | 2.0 | 82.6* | 25.1* | 9.8 | 10.9 | 0.4
COc1cccc(NC(=O)C2C3C=CC4(O3)C2C(=O)N(CCCN2CCCC(C)C2)C4C(=O)NC2CCCCC2C)c1 (centres undefined) | 9.2 | -1.5 | 2.7 | -3.5 | 4.7 | 1.5
CCN(CC)S(=O)(=O)c1ccc(N2CC(C(=O)N3CCOCC3)CC2=O)cc1 (centres undefined) | -0.3 | 6.6 | 1.1 | -2.5 | -9.1 | -0.9
COc1cc(/C=N/n2c(-c3ccc4c(c3)NC(=O)CO4)csc2=Nc2cccc(C)c2)ccc1O | 28.6 | 0.1 | 33.5* | 12.5 | 13.1 | 9.3
Cc1ccc(S(=O)(=O)N(C)C)cc1NC(=O)COC(=O)CSc1ccccc1 | -9.1 | 15.1 | 28.2* | 5.9 | -8.4 | 17.9
COc1ccc(N(CC(=O)NCCSC2CCCCC2)S(=O)(=O)c2ccccc2)c(OC)c1 | 8.5 | 1.0 | 15.0 | 2.3 | 14.0 | 4.7
CCNc1ccccc(-c2ccc3ccccc3n2)c1=O | 12.8 | 1.6 | 14.2 | 1.8 | 8.5 | 4.5
Cc1nc(-c2ccc(Cl)cc2)sc1C1(C)CC(c2cccc([N+](=O)[O-])c2)=NO1 (centres undefined) | -4.9 | -2.0 | 5.1 | 5.3 | 6.3 | 3.8
CC(=O)c1cccc(Nc2nc(-c3ccccc3)nc3ccccc23)c1 | -5.5 | -1.6 | -4.1 | 9.6 | -3.1 | -4.3
O=S(=O)(Nc1ccc(O)c2ccccc12)c1ccc(Br)cc1 | 15.7 | nt | 15.1 | nt | 57.3* | nt
COc1ccc(C)cc1NC(=O)c1ccc(NS(=O)(=O)c2cccs2)cc1 | 15.0 | 5.8 | 32.2* | -4.2 | 14.6 | -2.1
COc1ccc(C(=O)N/C(=C\c2cccc3ccccc23)C(=O)N2CCN(C)CC2)cc1 | 4.2 | -6.0 | -1.2 | -1.6 | 21.1 | -5.3
O=C(c1ccc(-c2ccc([N+](=O)[O-])cc2)o1)N1CCN(S(=O)(=O)c2cccs2)CC1 | 14.6 | 8.1 | 17.5 | 3.0 | -15.3 | 12.3
O=C(NCCOc1ccccc1)C1CCC(=O)N(CCCN2CCCC2=O)C1 (centres undefined) | -0.2 | -5.0 | -6.7 | -0.6 | 4.2 | -1.8
N=c1c(S(=O)(=O)c2ccc(Cl)cc2)cc2c(=O)n3ccccc3nc2n1CCN1CCOCC1 | 10.6 | 7.2 | 6.1 | 2.4 | -1.5 | 36.9*
O=C1C(=O)N(Cc2ccccc2)C(=O)N1CCN1C(=O)c2ccccc2C1=O | -1.4 | 7.5 | 2.8 | 12.1 | -1.4 | -1.1
CCN1CCc2c(sc(NC(=O)Cc3ccccc3)c2C(N)=O)C1 | 1.6 | 5.4 | -4.8 | -2.0 | 9.9 | 3.6
Cc1ccn2c(NC3CCCC3)c(-c3ccsc3)nc2c1 | 3.1 | 7.9 | -3.1 | -0.6 | -2.3 | 4.6
O=C(CC1C(=O)NCCN1Cc1c(F)cccc1Cl)NCCCn1cccn1 (centres undefined) | -0.6 | 1.6 | 0.6 | 8.2 | -15.2 | 1.9
O=C(O)c1cc(NN=Nc2cccc([N+](=O)[O-])c2)cc([N+](=O)[O-])c1 | 9.5 | 10.5 | 27.0* | 9.3 | -0.2 | 7.1
COc1cc(/C=C2/C(=N)N3C(=NC2=O)SN=C3S(=O)(=O)C(C)C)ccc1OC(=O)c1ccco1 | 38.3 | 4.9 | 6.2 | 6.5 | -6.3 | 9.8

Source: PubChem
